# Assay results: ChEMBL document CHEMBL3576820, “Discovery of benzimidazole oxazolidinediones as novel and selective nonsteroidal mineralocorticoid receptor antagonists” (ACS Med Chem Lett, 2015)
# Activity calls are given as the source filed them. The calls are words filed in the database; no cut-off is given here.
# Legend:
# Homo sapiens [1] = species on record: Homo sapiens; assay: Selectivity ratio of IC50 for human estrogen receptor beta to IC50 for human mineralocorticoid receptor
# [2] = Plasma protein binding in human; format: ADME, cell-free; conditions: read-out: PPB
# [3] = Plasma clearance in Wistar han rat at 2 mg/kg, po and 1 mg/kg, iv; format: ADME, organism-based
# In short: (§1)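 Wistar Han rats. IV dose 1 mg/kg in DMSO/PEG200/water (10:60:30), n=2. Oral dose 2 mg/kg in imwitor/tween (1:1) by gavage, n=3. Values are averages. Derived: F%, plasma clearance, Vdss, terminal half-life and oral AUC normalized to dose.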
# [4] = Terminal half life in Wistar han rat at 2 mg/kg, po and 1 mg/kg, iv; format: ADME, organism-based; conditions: in vivo, read-out: beta t1/2 (converted); in short: as §1
# [5] = target: T1, Mineralocorticoid receptor (Homo sapiens, UniProt P08235); assay: Antagonist activity at human mineralocorticoid receptor overexpressed in CHOK1 cells assessed as inhibition of aldosterone-induced protein interaction with coactivator peptide after 6 hrs by luminescence assay; format: cell-based, CHO-K1
# T1 sequence (P08235 whole entry): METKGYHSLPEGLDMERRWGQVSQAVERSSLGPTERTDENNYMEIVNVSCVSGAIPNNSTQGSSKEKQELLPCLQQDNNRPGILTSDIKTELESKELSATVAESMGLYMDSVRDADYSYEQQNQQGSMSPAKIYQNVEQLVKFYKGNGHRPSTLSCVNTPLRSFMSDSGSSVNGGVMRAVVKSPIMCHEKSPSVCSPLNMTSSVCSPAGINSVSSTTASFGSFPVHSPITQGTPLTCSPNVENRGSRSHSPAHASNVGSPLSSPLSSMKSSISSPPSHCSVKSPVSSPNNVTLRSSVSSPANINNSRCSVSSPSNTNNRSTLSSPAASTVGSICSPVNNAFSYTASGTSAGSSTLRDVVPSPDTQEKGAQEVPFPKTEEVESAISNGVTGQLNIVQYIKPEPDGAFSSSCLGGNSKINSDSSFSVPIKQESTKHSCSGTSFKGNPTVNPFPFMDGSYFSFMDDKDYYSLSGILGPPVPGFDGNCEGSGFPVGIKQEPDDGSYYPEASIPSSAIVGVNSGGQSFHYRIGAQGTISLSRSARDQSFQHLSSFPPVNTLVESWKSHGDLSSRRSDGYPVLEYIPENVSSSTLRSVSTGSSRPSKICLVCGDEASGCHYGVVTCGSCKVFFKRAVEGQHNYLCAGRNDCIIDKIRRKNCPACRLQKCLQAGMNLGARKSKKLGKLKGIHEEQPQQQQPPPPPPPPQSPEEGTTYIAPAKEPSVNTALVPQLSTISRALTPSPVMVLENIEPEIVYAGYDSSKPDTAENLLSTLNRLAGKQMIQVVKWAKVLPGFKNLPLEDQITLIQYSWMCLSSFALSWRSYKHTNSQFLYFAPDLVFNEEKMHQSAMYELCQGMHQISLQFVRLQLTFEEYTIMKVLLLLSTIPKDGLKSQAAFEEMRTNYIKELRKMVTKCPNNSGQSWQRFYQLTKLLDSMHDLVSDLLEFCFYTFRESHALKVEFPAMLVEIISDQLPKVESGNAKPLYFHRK
# Homo sapiens [6] = species on record: Homo sapiens; assay: Selectivity ratio of IC50 for human glucocorticoid receptor to IC50 for human mineralocorticoid receptor
# [7] = Fraction unbound in 10% rat plasma; format: ADME, cell-free; conditions: 10% plasma
# In short: (§2)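 Free fraction measured in the presence of 10% plasma (human or rat), taken as correlating with the free fraction in whole plasma.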
# Rattus norvegicus = assay: Natriuretic activity in po dosed WKY rat measured over 6 hrs; format: functional, organism-based
# Homo sapiens [8] = species on record: Homo sapiens; assay: Selectivity ratio of IC50 for human progesterone receptor beta to IC50 for human mineralocorticoid receptor
# [9] = Volume of distribution at steady state in Wistar han rat at 2 mg/kg, po and 1 mg/kg, iv; format: ADME, organism-based; conditions: in vivo, read-out: Vdss; in short: as §1
# Homo sapiens [10] = species on record: Homo sapiens; assay: Selectivity ratio of IC50 for human estrogen receptor alpha to IC50 for human mineralocorticoid receptor
# [11] = Plasma protein binding in rat; format: ADME, cell-free; conditions: read-out: PPB
# Estrogen receptor beta = Estrogen receptor beta (Homo sapiens, UniProt Q92731); assay: Antagonist activity at human estrogen receptor beta assessed as inhibition of agonist-induced protein interaction with steroid receptor co-activator peptide by cell-based reporter gene assay
# Sequence of Estrogen receptor beta (Q92731 whole entry): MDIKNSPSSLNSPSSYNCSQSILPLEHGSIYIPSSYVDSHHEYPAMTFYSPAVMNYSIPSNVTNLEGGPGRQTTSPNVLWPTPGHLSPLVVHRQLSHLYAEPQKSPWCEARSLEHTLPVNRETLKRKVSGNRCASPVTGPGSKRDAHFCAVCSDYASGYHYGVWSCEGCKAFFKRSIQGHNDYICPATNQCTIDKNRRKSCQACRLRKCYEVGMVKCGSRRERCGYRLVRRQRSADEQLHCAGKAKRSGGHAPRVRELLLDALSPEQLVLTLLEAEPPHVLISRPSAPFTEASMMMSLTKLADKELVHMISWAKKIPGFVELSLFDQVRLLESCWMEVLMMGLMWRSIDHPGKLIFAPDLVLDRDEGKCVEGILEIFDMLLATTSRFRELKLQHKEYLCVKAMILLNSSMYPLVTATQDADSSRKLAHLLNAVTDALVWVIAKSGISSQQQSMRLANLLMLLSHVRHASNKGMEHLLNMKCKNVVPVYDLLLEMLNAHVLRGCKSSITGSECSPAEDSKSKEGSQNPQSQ
# Homo sapiens [12] = species on record: Homo sapiens; assay: Selectivity ratio of IC50 for human androgen receptor to IC50 for human mineralocorticoid receptor
# [13] = Fraction unbound in 10% human plasma; format: ADME, cell-free; conditions: 10% plasma; in short: as §2
# [14] = target: T1, Mineralocorticoid receptor; assay: Binding affinity to mineralocorticoid receptor (unknown origin)
structure (smiles),measurement,setting,value
C[C@H](c1ccc(F)cc1)N1C(=O)O[C@](Cc2ccccc2)(c2nc3cc(-c4cccnc4)ccc3[nH]2)C1=O,Ratio IC50,Homo sapiens [1],> 40
same,fraction unbound,[2],< 0.01
same,clearance,[3],80 mL/min/kg
same,half-life,[4],0.94 h
same,IC50,[5],0.034 µM
same,Ratio IC50,Homo sapiens [6],> 40
same,fraction unbound,[7],0.008
same,Activity,Rattus norvegicus,Active
same,Ratio IC50,Homo sapiens [8],> 40
same,Vd,[9],5 L/kg
same,Ratio IC50,Homo sapiens [10],> 40
same,fraction unbound,[11],< 0.01
same,IC50,Estrogen receptor beta,2.7 µM
same,Ratio IC50,Homo sapiens [12],110
same,fraction unbound,[13],0.002
C[C@H](c1ccc(F)cc1)N1C(=O)O[C@](Cc2ccccc2)(c2nc3cc(NS(C)(=O)=O)ccc3[nH]2)C1=O,clearance,[3],32 mL/min/kg
same,half-life,[4],1.6 h
same,IC50,[5],0.22 µM
same,fraction unbound,[7],0.064
same,Activity,Rattus norvegicus,Active
same,Vd,[9],1.8 L/kg
same,IC50,Estrogen receptor beta,12 µM
same,fraction unbound,[13],0.034
C[C@H](c1ccc(F)cc1)N1C(=O)O[C@](Cc2ccccc2)(c2nc3cc(-c4cc[nH]n4)ccc3[nH]2)C1=O,clearance,[3],19 mL/min/kg
same,half-life,[4],1.8 h
same,IC50,[5],0.12 µM
same,fraction unbound,[7],0.017
same,Vd,[9],1.6 L/kg
same,IC50,Estrogen receptor beta,2.6 µM
same,fraction unbound,[13],0.04
C[C@H](c1ccc(F)cc1)N1C(=O)O[C@](Cc2ccccc2)(c2nc3cc(N4CCOCC4)ccc3[nH]2)C1=O,Ratio IC50,Homo sapiens [1],> 40
same,clearance,[3],67 mL/min/kg
same,half-life,[4],0.69 h
same,IC50,[5],0.04 µM
same,Ratio IC50,Homo sapiens [6],> 40
same,fraction unbound,[7],0.065
same,Activity,Rattus norvegicus,Dose-dependent effect
same,Ratio IC50,Homo sapiens [8],> 40
same,Vd,[9],2.3 L/kg
same,Ratio IC50,Homo sapiens [10],> 40
same,IC50,Estrogen receptor beta,5.3 µM
same,Ratio IC50,Homo sapiens [12],> 40
same,fraction unbound,[13],0.093
C[C@H](c1ccc(F)cc1)N1C(=O)O[C@](Cc2ccccc2)(c2nc3cc(Cl)ccc3[nH]2)C1=O,fraction unbound,[2],< 0.01
same,clearance,[3],47 mL/min/kg
same,half-life,[4],1.5 h
same,IC50,[5],0.16 µM
same,Ki,[14],0.002 µM
same,fraction unbound,[7],0.01
same,Activity,Rattus norvegicus,Active
same,Vd,[9],4.6 L/kg
same,fraction unbound,[11],< 0.01
same,IC50,Estrogen receptor beta,2.4 µM
same,fraction unbound,[13],0.002
Cc1nocc1-c1ccc2[nH]c([C@@]3(Cc4ccccc4)OC(=O)N([C@H](C)c4ccc(F)cc4)C3=O)nc2c1,Ratio IC50,Homo sapiens [1],> 40
same,clearance,[3],20 mL/min/kg
same,half-life,[4],1.2 h
same,IC50,[5],0.039 µM
same,Ratio IC50,Homo sapiens [6],> 40
same,Ratio IC50,Homo sapiens [8],> 40
same,Vd,[9],1.9 L/kg
same,Ratio IC50,Homo sapiens [10],> 40
same,IC50,Estrogen receptor beta,3 µM
same,Ratio IC50,Homo sapiens [12],90
C[C@H](c1ccc(F)cc1)N1C(=O)O[C@](Cc2ccccc2)(c2nc3c(NS(C)(=O)=O)cccc3[nH]2)C1=O,clearance,[3],55 mL/min/kg
same,half-life,[4],1.2 h
same,IC50,[5],0.21 µM
same,fraction unbound,[7],0.064
same,Vd,[9],3.2 L/kg
same,IC50,Estrogen receptor beta,7.3 µM
same,fraction unbound,[13],0.058
C[C@H](c1ccc(F)cc1)N1C(=O)O[C@](Cc2ccccc2)(c2nc3cc(C(F)(F)F)ccc3[nH]2)C1=O,fraction unbound,[2],< 0.01
same,clearance,[3],33 mL/min/kg
same,half-life,[4],1.7 h
same,IC50,[5],0.12 µM
same,fraction unbound,[7],0.007
same,Vd,[9],3.4 L/kg
same,fraction unbound,[11],< 0.01
same,IC50,Estrogen receptor beta,2.7 µM
same,fraction unbound,[13],0.002
